Source: ChEMBL document CHEMBL2177069, “Novel peptidomimetic compounds containing redox active chalcogens and quinones as potential anticancer agents” (Eur J Med Chem, 2012)
pIC50: −log10 of the molar value.

What was measured:
[1] = tested on: Saccharomyces cerevisiae; experiment: Growth inhibition of GSH2-deficient Saccharomyces cerevisiae YOL049W mutant at 20 ug/disc after 24 to 48 hrs by agar diffusion assay; format: functional; details: read-out: DIZ
Outline: (§1)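 S. cerevisiae deletion mutants or wild type grown on YPD, seeded into liquid agar medium at an optical density of 0.1. 6 mm paper discs soaked with methanolic compound solution were placed on the plates and incubated at 30 °C. Growth was checked after 1 and 2 days, and the inhibition zone diameter was recorded in mm.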

[2] = tested on: SNB-19; experiment: Cytotoxicity against human SNB19 cells; format: functional
[3] = Cytotoxicity against human 786-O cells; format: functional
[4] = tested on: CAKI-1; experiment: Cytotoxicity against human Caki1 cells; format: functional
[5] = tested on: Saccharomyces cerevisiae; experiment: Growth inhibition of POS5-deficient Saccharomyces cerevisiae YPL188W mutant at 20 ug/disc after 24 to 48 hrs by agar diffusion assay; format: functional; details: read-out: DIZ; outline: as §1
[6] = tested on: SK-OV-3; experiment: Cytotoxicity against human SKOV3 cells; format: functional
[7] = tested on: MOLT-4; experiment: Cytotoxicity against human MOLT4 cells; format: functional
[8] = tested on: OVCAR-4; experiment: Cytotoxicity against human OVCAR4 cells; format: functional
[9] = tested on: NCI-H226; experiment: Cytotoxicity against human NCI-H226 cells; format: functional
[10] = tested on: Saccharomyces cerevisiae; experiment: Growth inhibition of WSC4-deficient Saccharomyces cerevisiae YHL028W mutant at 20 ug/disc 24 to 48 hrs by agar diffusion assay; format: functional; details: read-out: DIZ; outline: as §1
[11] = tested on: NCI-H522; experiment: Cytotoxicity against human NCI-H522 cells; format: functional
[12] = tested on: Saccharomyces cerevisiae; experiment: Growth inhibition of SOD2-deficient Saccharomyces cerevisiae YHR008C mutant at 20 ug/disc 24 to 48 hrs by agar diffusion assay; format: functional; details: read-out: DIZ; outline: as §1
[13] = tested on: A498; experiment: Cytotoxicity against human A498 cells; format: functional
[14] = tested on: Saccharomyces cerevisiae; experiment: Growth inhibition of RCK1-deficient Saccharomyces cerevisiae YGL158W mutant at 20 ug/disc after 24 to 48 hrs by agar diffusion assay; format: functional; details: read-out: DIZ; outline: as §1
[15] = tested on: NCI/ADR-RES; experiment: Cytotoxicity against human NCI/ADR-RES cells; format: functional
[16] = tested on: MCF7; experiment: Cytotoxicity against human MCF7 cells; format: functional
[17] = tested on: OVCAR-8; experiment: Cytotoxicity against human OVCAR8 cells; format: functional
[18] = tested on: KM12; experiment: Cytotoxicity against human KM12 cells; format: functional
[19] = tested on: IGROV-1; experiment: Cytotoxicity against human IGROV1 cells; format: functional
[20] = tested on: SF-268; experiment: Cytotoxicity against human SF268 cells; format: functional
[21] = tested on: Saccharomyces cerevisiae; experiment: Growth inhibition of COX17-deficient Saccharomyces cerevisiae YLL009C mutant at 20 ug/disc after 24 to 48 hrs by agar diffusion assay; format: functional; details: read-out: DIZ; outline: as §1
[22] = tested on: Saccharomyces cerevisiae; experiment: Growth inhibition of UFD2-deficient Saccharomyces cerevisiae YDL190C mutant at 20 ug/disc after 24 to 48 hrs by agar diffusion assay; format: functional; details: read-out: DIZ; outline: as §1
[23] = Cytotoxicity against human PHF cells after 24 hrs by MTT assay; format: cell-based
Outline: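 MTT assay. Cells were seeded at 50,000 cells/mL in medium with 10% fetal calf serum and grown for two days at 37 °C, 10% CO2. Serial dilutions of compound were then added for 24 h. MTT was added (final 0.5 mg/mL) for 2 h, and the formazan was pelleted, washed, dissolved in isopropanol with 0.4% HCl and read at 590 nm. IC50 is the concentration giving 50% of untreated-control absorbance, taken from dose-response curves; mean of two parallel experiments.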

[24] = tested on: SR; experiment: Cytotoxicity against human SR cells; format: functional
[25] = tested on: DU-145; experiment: Cytotoxicity against human DU145 cells; format: functional
[26] = tested on: EKVX; experiment: Cytotoxicity against human EKVX cells; format: functional
[27] = tested on: Saccharomyces cerevisiae; experiment: Growth inhibition of wild type Saccharomyces cerevisiae BY4741 at 20 ug/disc after 24 to 48 hrs by agar diffusion assay; format: functional; details: read-out: DIZ; outline: as §1
[28] = tested on: ACHN; experiment: Cytotoxicity against human ACHN cells; format: functional
[29] = tested on: Malme-3M; experiment: Cytotoxicity against human MALME-3M cells; format: functional
[30] = tested on: MDA-MB-231; experiment: Cytotoxicity against human MDA-MB-231 cells; format: functional
[31] = tested on: SK-MEL-2; experiment: Cytotoxicity against human SK-MEL-2 cells; format: functional
[32] = tested on: Saccharomyces cerevisiae; experiment: Growth inhibition of SOD1-deficient Saccharomyces cerevisiae YJR104C mutant at 20 ug/disc after 24 to 48 hrs by agar diffusion assay; format: functional; details: read-out: DIZ; outline: as §1

Compound: CC1=C([Se]CC(OC(=O)[C@@H](CO)NC(=O)OC(C)(C)C)C(=O)NCCCCCC(=O)OCc2ccccc2)C(=O)c2ccccc2C1=O (stereo not given in full)
- zone of inhibition at 20 µg/disc [1]: 0 mm
- GI50 [2]: 0.776 µM
- LC50 [2]: 5.01 µM
- TGI ([2]; read-out: pTGI (converted)): 2.14 µM
- GI50 ([3]; 786-0): 2.09 µM
- LC50 ([3]; 786-0): 6.03 µM
- TGI ([3]; 786-0, read-out: pTGI (converted)): 3.55 µM
- GI50 [4]: 1.82 µM
- LC50 [4]: 6.03 µM
- TGI ([4]; read-out: pTGI (converted)): 3.31 µM
- zone of inhibition at 20 µg/disc [5]: 0 mm
- GI50 [6]: 1.29 µM
- LC50 [6]: 5.13 µM
- TGI ([6]; read-out: pTGI (converted)): 2.57 µM
- GI50 [7]: 1.38 µM
- LC50 [7]: > 100 µM
- TGI ([7]; read-out: pTGI (converted)): 4.9 µM
- GI50 [8]: 1.55 µM
- LC50 [8]: 5.37 µM
- TGI ([8]; read-out: pTGI (converted)): 2.88 µM
- GI50 [9]: 2.24 µM
- CC50 ([9]; read-out: pLC50 (the source's name) (converted)): 8.71 µM
- TGI ([9]; read-out: pTGI (converted)): 4.37 µM
- zone of inhibition at 20 µg/disc [10]: 0 mm
- GI50 [11]: 2 µM
- LC50 [11]: 6.03 µM
- TGI ([11]; read-out: pTGI (converted)): 3.47 µM
- zone of inhibition at 20 µg/disc [12]: 11 mm
- GI50 [13]: 2.04 µM
- LC50 (50% lethal concentration) [13]: 45.7 µM
- TGI ([13]; read-out: pTGI (converted)): 5.89 µM
- zone of inhibition at 20 µg/disc [14]: 0 mm
- GI50 [15]: 2.04 µM
- TGI ([15]; read-out: pTGI (converted)): 3.89 µM
- GI50 [16]: 1.62 µM
- LC50 [16]: 7.08 µM
- TGI ([16]; read-out: pTGI (converted)): 3.39 µM
- GI50 [17]: 1.82 µM
- LC50 [17]: 6.17 µM
- TGI ([17]; read-out: pTGI (converted)): 3.39 µM
- GI50 [18]: 1.51 µM
- LC50 [18]: 5.5 µM
- TGI ([18]; read-out: pTGI (converted)): 2.88 µM
- GI50 [19]: 1.78 µM
- LC50 (concentration killing 50% of cells) [19]: 6.31 µM
- TGI ([19]; read-out: pTGI (converted)): 3.39 µM
- GI50 [20]: 1.86 µM
- LC50 [20]: 5.75 µM
- TGI ([20]; read-out: pTGI (converted)): 3.24 µM
- zone of inhibition at 20 µg/disc [21]: 0 mm
- zone of inhibition at 20 µg/disc [22]: 0 mm
- pIC50 [23]: 4.57
- GI50 [24]: 1.58 µM
- LC50 [24]: > 100 µM
- TGI ([24]; read-out: pTGI (converted)): 6.61 µM
- GI50 [25]: 1.82 µM
- LC50 [25]: 5.89 µM
- TGI ([25]; read-out: pTGI (converted)): 3.24 µM
- GI50 [26]: 1.82 µM
- LC50 [26]: 8.32 µM
- TGI ([26]; read-out: pTGI (converted)): 3.89 µM
- zone of inhibition at 20 µg/disc [27]: 0 mm
- GI50 [28]: 1.66 µM
- LC50 [28]: 5.75 µM
- TGI ([28]; read-out: pTGI (converted)): 3.09 µM
- GI50 [29]: 2.09 µM
- LC50 [29]: 7.08 µM
- TGI ([29]; read-out: pTGI (converted)): 3.8 µM
- GI50 [30]: 1.66 µM
- LC50 [30]: 6.03 µM
- TGI ([30]; read-out: pTGI (converted)): 3.16 µM
- GI50 [31]: 2.24 µM
- LC50 [31]: 7.41 µM
- TGI ([31]; read-out: pTGI (converted)): 4.07 µM
- zone of inhibition at 20 µg/disc [32]: 17 mm
